# Experimental data published in PubChem BioAssay AID504768 (Southern Research Specialized Biocontainment Screening …, 2011).
# Active and inactive are the calls of the source.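 How the source made its calls: active means phage lysis blocked by at least 50% at any tested concentration; inactive means the rest.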
# Assay: K1F phage lysis inhibition in UTI89, confirmation, capsule biogenesis inhibitor project, UTI89 strain, C7 control, set 4 (AID 504768)
# Conditions: E. coli UTI89 K1F phage lysis inhibition, OD600; series mostly up to 300 µM; inhibition of phage lysis: at the top concentration
# How it was run: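 System: E. coli UTI89 K1 and kpsM mutant; Medium: LB, cultures diluted 1:100; Probe or stimulus: K1F phage, added after compound pre-incubation; Doses: DMSO at 1% final; Schedule: 1.25 h compound pre-incubation at 37 °C shaking, lysis read 3 h post-phage; Technique: OD600 absorbance; Repeats: four replicate wells per compound concentration.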
row,SMILES,inhibition of phage lysis
1,O=C(Nc1nc2c(F)cc(F)cc2s1)c1ccncc1,0% (inactive)
2,O=C(Nc1nc2c(F)cc(F)cc2s1)c1ccccc1,0% (inactive)
3,O=C(Nc1nc2ccccc2s1)c1ccncc1,0% (inactive)
4,O=C(Nc1nc2ccc(F)cc2s1)c1ccccn1,0% (inactive)
5,O=C(Nc1nc2c(F)cccc2s1)c1ccccn1,0% (inactive)
6,Cc1cc(C)c2nc(NC(=O)c3ccccn3)sc2c1,0% (inactive)
7,O=C(Nc1nc2c(Cl)cc(Cl)cc2s1)c1ccccn1,0% (inactive)
8,O=C(Nc1nc2c(F)cc(F)cc2s1)c1cccnc1,0% (inactive)
9,O=C(Nc1nc2ccccc2s1)c1cccnc1,0% (inactive)
